In ChEMBL document CHEMBL1158339, “Synthesis and anti-microbial screening of some Schiff bases of 3-amino-6,8-dibromo-2-phenylquinazolin-4(3H)-ones” (2009):
Converted amounts (≈) assume the structure as drawn.

How the values were obtained:
Micrococcus luteus [1] = test: Antibacterial activity against Micrococcus luteus ATCC 4698 at 100 ug/disk after 24 hrs by paper disk diffusion technique; type: functional; conditions: NCTC 2665, 24 h, read-out: IZ
Bacillus cereus [2] = test: Antibacterial activity against Bacillus cereus ATCC 11778 at 100 ug/disk after 24 hrs by paper disk diffusion technique; type: functional; conditions: ATCC 11778, 24 h, read-out: IZ
Staphylococcus aureus [3] = test: Antibacterial activity against Staphylococcus aureus ATCC 9144 after 24 hrs by agar streak dilution method; type: functional; conditions: ATCC 9144, 24 h
How it was run: (§1)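 Agar streak dilution MIC. Stock […] in dimethyl formamide. Graded quantities go into molten sterile nutrient agar, poured at 40–50 °C to 3–4 mm depth and left to solidify. Plates are streaked with about 10⁵ cfu/ml bacterial suspension and incubated 24 h at 37 °C. MIC is the lowest concentration with no visible growth.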

[4] = tested on: Staphylococcus epidermidis; test: Antibacterial activity against Staphylococcus epidermidis ATCC 155 after 24 hrs by agar streak dilution method; type: functional; conditions: ATCC 155, 24 h; how it was run: as §1
Micrococcus luteus [5] = test: Antibacterial activity against Micrococcus luteus ATCC 4698 after 24 hrs by agar streak dilution method; type: functional; conditions: NCTC 2665, 24 h; how it was run: as §1
Bacillus cereus [6] = test: Antibacterial activity against Bacillus cereus ATCC 11778 after 24 hrs by agar streak dilution method; type: functional; conditions: ATCC 11778, 24 h; how it was run: as §1
Klebsiella pneumoniae [7] = test: Antibacterial activity against Klebsiella pneumoniae ATCC 11298 after 24 hrs by agar streak dilution method; type: functional; conditions: ATCC 11298, 24 h; how it was run: as §1
Pseudomonas aeruginosa = test: microbe, parasite or virus in culture; conditions: ATCC 2853, 24 h, read-out: IZ
Staphylococcus aureus [8] = test: microbe, parasite or virus in culture; conditions: ATCC 9144, 24 h, read-out: IZ
[9] = tested on: Staphylococcus epidermidis; test: microbe, parasite or virus in culture; conditions: ATCC 155, 24 h, read-out: IZ
Escherichia coli = test: microbe, parasite or virus in culture; conditions: ATCC 25922, 24 h, read-out: IZ
Klebsiella pneumoniae [10] = test: microbe, parasite or virus in culture; conditions: ATCC 11298, 24 h, read-out: IZ

O=C(O)c1cn(C2CC2)c2cc(N3CCNCC3)c(F)cc2c1=O [CIPROFLOXACIN]
zone of inhibition at 100 µg/disc (Micrococcus luteus [1]): 30 mm
zone of inhibition at 100 µg/disc (Bacillus cereus [2]): 29 mm
MIC (Staphylococcus aureus [3]): 0.2 µg/mL (≈ 0.604 µM)
MIC [4]: 0.39 µg/mL (≈ 1.18 µM)
MIC (Micrococcus luteus [5]): 0.1 µg/mL (≈ 0.302 µM)
MIC (Bacillus cereus [6]): 0.3 µg/mL (≈ 0.905 µM)
MIC (Klebsiella pneumoniae [7]): 0.1 µg/mL (≈ 0.302 µM)
zone of inhibition at 100 µg/disc (Pseudomonas aeruginosa): 33 mm
zone of inhibition at 100 µg/disc (Staphylococcus aureus [8]): 29 mm
zone of inhibition at 100 µg/disc [9]: 31 mm
zone of inhibition at 100 µg/disc (Escherichia coli): 32 mm
zone of inhibition at 100 µg/disc (Klebsiella pneumoniae [10]): 33 mm
